Assay outcomes as filed in PubChem.
Only some compounds are listed: those with a hit (about 2.7% of all), similar ones and a draw of the others.
TPT1 inhibitor = C. albicans TPT1 enzyme inhibition; inhibition, % at 5 µM; hit rate 0.81% among 300,000; AID 1962; recombinant caTPT1, FP RNA substrate dephosphorylation;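 active means inhibition above the mean of all tested compounds plus 3 SD, set per screening campaign, cut at about 24% in these data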;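 further: plate controls were DMSO alone for no effect and ferristatin control at 100 nM for full effect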
Rpn11 block = inhibitors of human proteasome Rpn11; human 26S proteasome, Ub4-pepOG fluorescence polarization; 20S core pre-blocked with epoxomicin; inhibition, % at 20 µM; hit rate 0.59% among 360,000; AID 588493;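 active means inhibition at 20 µM, scaled to each plate's controls, above about 33%, limit read from the data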
HNF4A DNA FP = change in binding of human HNF4 alpha to DNA; activity change, % at 10 µM; AID 1224865; HNF4a-FITC DNA binding, fluorescence polarization, 1 h; hit rate 0.3% among 360,000; in the data active means activity change above about 30%, passing the limit was not always enough
NadD inh = inhibitors of Staphylococcus aureus NadD; purified NadD enzyme, colorimetric absorbance read-out; inhibition, % at 20 µM; hit rate 0.78% among 360,000; in the data active means inhibition above about 26%
PP1 counter = counter-screen for PP5 inhibitors: inhibitors of human PP1-alpha. P62136. purified PP1alpha, OMFP fluorescence. inhibition, % at 6.7 µM. hit rate 0.9% among 320,000. AID 2235;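 active means inhibition above the mean inhibition of all tested compounds plus 3 SD, computed separately for each screening campaign, cut at about 15% in these data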
Target sequence (P62136 whole entry, looked up): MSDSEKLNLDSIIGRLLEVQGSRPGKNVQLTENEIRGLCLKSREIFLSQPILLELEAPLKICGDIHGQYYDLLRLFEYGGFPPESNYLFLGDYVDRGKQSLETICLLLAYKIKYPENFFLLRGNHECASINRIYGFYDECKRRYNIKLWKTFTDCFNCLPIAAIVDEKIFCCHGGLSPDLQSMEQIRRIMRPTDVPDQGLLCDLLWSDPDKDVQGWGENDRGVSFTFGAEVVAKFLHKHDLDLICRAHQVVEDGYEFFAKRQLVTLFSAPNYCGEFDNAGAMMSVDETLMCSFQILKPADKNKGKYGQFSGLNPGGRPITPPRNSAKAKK
CSN deneddyl inh = CSN deneddylation inhibition; Q92905; Purified CSN, SCF-Nedd8-OG deneddylation, fluorescence polarization; inhibition, % at 12.5 µM; hit rate 0.38% among 360,000; AID 651999;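 active means pattern-corrected inhibition above about 35%, with an unprinted fluorescence ratio check between 0.5 and 1.5, limit read from the data, passing the limit was not always enough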;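 further: 0% = enzyme with substrate and 100% = substrate without enzyme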
Target sequence (Q92905 whole entry, looked up, one chain of several): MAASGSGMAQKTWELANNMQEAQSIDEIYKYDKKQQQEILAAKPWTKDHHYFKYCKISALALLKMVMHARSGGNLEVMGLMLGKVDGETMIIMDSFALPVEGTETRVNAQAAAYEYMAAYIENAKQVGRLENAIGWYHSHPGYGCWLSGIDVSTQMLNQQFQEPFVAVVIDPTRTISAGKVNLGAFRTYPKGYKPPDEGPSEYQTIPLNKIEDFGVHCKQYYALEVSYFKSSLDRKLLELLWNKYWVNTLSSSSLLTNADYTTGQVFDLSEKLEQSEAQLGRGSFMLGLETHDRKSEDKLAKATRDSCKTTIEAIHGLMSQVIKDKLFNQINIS
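Assay system: purified human Csn5 enzyme expressed in HEK293T cells; measure: % inhibition; also added: SCFSkp2-Nedd8OG substrate at 10 nM final; technique: fluorescence polarization; times: reaction 90 min, room temperature; medium: Tris buffer pH 7.5, NaCl, DTT, Tween-20, trehalose, ovalbumin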
PP1 inh confirm = human PP1 phosphatase inhibition, confirmation; AID 2358; inhibition, % at 6.7 µM; purified PP1alpha, OMFP substrate fluorescence; shares compounds with PP1 counter; hit rate 52% among 1,900;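 active means mean PP1 inhibition above a set limit taken from the earlier primary screen, cut at about 15% in these data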
PP5 counter = counter-screen for PP1 inhibitors: human PP5 phosphatase inhibition. shares compounds with PP1 counter. purified PP5c, OMFP fluorescence. inhibition, % at 6.7 µM. hit rate 4% among 1,900;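 active means mean PP5 inhibition over triplicate wells above about 9.5% taken from the earlier PP1 screen, limit read from the data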
Starred values were filed as active, the others as inactive; . = not tested or not shown.

SMILES | TPT1 inhibitor | Rpn11 block | HNF4A DNA FP | NadD inh | PP1 counter | CSN deneddyl inh | PP1 inh confirm | PP5 counter
COc1ccc(CCNC(=O)Cc2ccc(NS(=O)(=O)c3ccc(F)cc3)cc2)cc1OC | . | -5.3 | 3.5 | -0.9 | -5.5 | -2.5 | . | .
CCCS(=O)(=O)NC(=O)C1(C)CCCN(C(=O)c2ccc3ccccc3c2)C1 (centres undefined) | . | 0.2 | 2.6 | 1.3 | . | 1.1 | . | .
CNC(=O)/C(C#N)=C/c1ccc(-c2ccccc2[N+](=O)[O-])o1 | 0.6 | -15.0 | -2.4 | -10.4 | -2.2 | 0.8 | . | .
Cc1cc(/C=N/NC(N)=S)c(C)n1-c1ccc(Br)cc1 | 2.0 | 5.4 | -2.4 | 12.3 | 24.6* | -2.3 | 16.4* | -3.9
Cc1cccc2cc3c(N)c(C(=O)Nc4ccc(N5CCOCC5)cc4)sc3nc12 | 19.2 | 22.9 | 11.1 | -10.0 | -1.5 | 8.5 | . | .
CCOc1ccccc1NC=C1C(=O)OC2(CCCCC2)OC1=O | 1.8 | -3.1 | -0.5 | -3.2 | 2.5 | 1.6 | . | .
N#Cc1cnn2c(-c3cccc([N+](=O)[O-])c3)ccnc12 | . | 7.3 | -4.0 | -6.4 | -1.8 | 3.4 | . | .
Cc1nc(SCC(=O)Nc2ccc(OCc3ccccc3)cc2)n[nH]1 | -2.3 | -1.0 | 4.5 | -0.6 | -2.4 | 4.2 | . | .
S=c1nn[nH]c2ccccc12 | . | -3.5 | 4.9 | 2.8 | . | 2.7 | . | .
CCCCC(=O)NC(c1ccccc1Cl)c1ccc2cccnc2c1O (centres undefined) | -0.8 | -8.2 | 4.8 | -1.0 | 27.4* | -3.5 | 19.3* | -3.9
CC1=NNC(=O)/C1=C\c1cn(-c2ccccc2)nc1-c1cccs1 | 2.0 | 9.5 | -0.8 | 17.0 | 18.5* | -1.2 | 10.4 | -0.4
O=C(CN1C(=O)c2cccc([N+](=O)[O-])c2C1=O)N1CCc2ccccc2C1 | . | 1.8 | 1.2 | -10.0 | . | -2.6 | . | .
S=C(NCc1ccccc1)NCc1ccccc1Cl | . | -5.2 | 5.5 | -2.0 | . | -3.8 | . | .
O=C(O)C1C2CCC(O2)C1C(=O)Nc1ccc(Cl)cc1F (centres undefined) | -3.1 | 5.0 | 2.4 | -4.1 | 67.0* | -1.1 | 25.8* | 33.5*
COc1ccc([N+](=O)[O-])c(O)c1C(C)=O | . | 10.3 | -2.7 | -1.3 | . | 5.4 | . | .
CCOC(=O)c1c(NC(=O)COC(=O)c2ccc(NC(=O)CC#N)cc2)sc(C(=O)NC)c1C | . | 29.3 | -15.3 | 9.0 | 19.7* | 40.4* | 10.6 | -4.5
CCCCCCC(=O)Nc1ccc(C(=O)N/N=C/c2cccnc2)cc1 | -1.0 | 1.0 | 5.2 | -2.9 | 0.8 | -1.8 | . | .
COc1ccc(CNC(=O)c2cc(-c3cccs3)on2)cc1 | 0.3 | 4.4 | 4.1 | -8.5 | 4.7 | -1.7 | . | .
Cc1ccc(-c2nc3c(Cl)cc(C(F)(F)F)cn3c2Cc2ccccc2C(F)(F)F)cc1 | . | . | 5.0 | 10.0 | . | -0.8 | . | .
c1ccc(-c2nc3cc4ccccc4cc3[nH]2)nc1 | 4.1 | 3.9 | -6.5 | 6.7 | 30.1* | -2.7 | 19.6* | 3.6
Cc1ccc(NC(=O)CN2C(=O)N/C(=C/c3ccccc3OCc3cccc(C(=O)O)c3)C2=O)cc1 | 0.8 | 4.5 | 0.5 | 15.5 | 51.7* | 72.0* | 33.3* | -5.7
Clc1ccccc1-c1nnc2sc(CCc3ccccc3)nn12 | -0.1 | -9.1 | -5.2 | -3.6 | 6.8 | -3.8 | . | .
O=C(N/N=C/c1ccc2cccc(OCc3ccccc3)c2n1)c1ccc(Cl)cc1 | 8.4 | 1.7 | -0.8 | 13.1 | 23.5* | 12.2 | 1.5 | 0.3
Cc1cccc(/C=N/NC(=O)c2ccc(NC(=O)c3ccc(F)cc3)cc2)n1 | 1.3 | -2.8 | 0.0 | -1.8 | 0.8 | 3.5 | . | .
CCCCCCN1C=C/C(=C\C=C(C#N)C#N)c2ccccc21 | 4.7 | 36.8 | 23.3 | -6.8 | -2.2 | 7.8 | . | .
SMILES | TPT1 inhibitor | Rpn11 block | HNF4A DNA FP | NadD inh | PP1 counter | CSN deneddyl inh | PP1 inh confirm | PP5 counter
COc1cc(NC(=O)c2cc(S(=O)(=O)N3CCCCC3)c[nH]2)cc(OC)c1 | -0.6 | 0.5 | 0.4 | 8.6 | 17.6* | 8.0 | 12.2 | -3.8
O=C(Nc1cccc([N+](=O)[O-])c1)c1cc2ccccc2cc1O | -2.4 | 5.5 | -11.4 | 16.4 | 23.1* | 11.4 | 19.2* | -1.4
COc1ccc(C(=O)NCc2nnc(SCC(=O)NC3CCCCC3)o2)cc1 | 0.5 | -6.8 | 1.5 | 6.3 | -3.8 | 1.3 | . | .
COC(=O)c1ccc(N2CCOCC2)c(NC(=O)c2cccnc2)c1 | -2.3 | -12.5 | 0.3 | 0.9 | 0.6 | 5.6 | . | .
O=C(Nc1ccccc1OC(=O)c1ccccc1)c1ccccc1 | . | 15.9 | 5.9 | 3.2 | . | 2.8 | . | .
CSc1nc(NCCOCCO)c2sc3nc(-c4ccco4)c4c(c3c2n1)CCC4 | 17.6 | 12.8 | -17.6 | 22.0 | 44.9* | 42.1 | 25.3* | -0.5
CC1CCc2c(sc(NC(=O)C(=O)NCc3ccco3)c2C#N)C1 (centres undefined) | -1.3 | 3.8 | 0.4 | 6.5 | 20.0* | -0.7 | 20.9* | -3.0
CCOC(=O)c1cc(-c2ccccc2)sc1NC(=O)COC(=O)c1cccc(S(N)(=O)=O)c1 | 2.4 | 3.7 | 3.4 | 29.6 | 19.2* | -2.5 | 30.5* | -4.0
CCc1ccc(N=C2NC(=O)/C(=C/c3ccc(OCC(=O)O)cc3)S2)cc1 | -0.5 | 1.5 | 0.7 | 7.8 | 39.2* | 7.2 | 3.4 | -1.1
CC1CCC(NC(=O)c2nc(Cn3ccc([N+](=O)[O-])n3)no2)CC1 (centres undefined) | -2.0 | -7.1 | -3.4 | -10.8 | 0.2 | 2.1 | . | .
CCc1ccc([C@@H]2CC=C(C(=O)O)[C@H](c3ccc(F)cc3)N2S(=O)(=O)c2ccc(C)cc2)cc1 | 2.2 | 8.5 | 1.4 | 5.4 | 6.1 | -6.4 | . | .
Cc1ccccc1CCN(C(=O)Cn1nnc2ccccc21)C(C(=O)NCC1CCCO1)c1nc2ccccc2n1C (centres undefined) | 1.1 | 0.0 | -4.0 | 7.5 | 18.2* | 5.1 | 35.9* | -3.2
CCCCCCCCN1C(=O)[C@H](CC(=O)NCCc2ccccc2OC)C[C@@]2(C(=O)OC)CCCCC=C12 | . | . | 3.1 | 2.3 | . | -3.5 | . | .
C#CCOCCOCCOCCNc1nc(N2CCN(C(=O)CCCCCCCCCCNC(=O)[C@H]([C@@H](C)CC)n3cc(CCCCN=C(N)N)nn3)CC2)nc(N2CCN(C(=O)CCCCCCCCCCNC(=O)[C@H](CO)n3cc(CCCCCN)nn3)CC2)n1 | -0.4 | 75.1* | 146.1 | 35.7* | 73.3* | 105.9* | 45.4* | 1.7
CCc1cc(=O)oc2c3c(cc(OCC(=O)Nc4cccnc4)c12)OC(C)(C)CC3 | 0.3 | 0.0 | 5.4 | 3.2 | 11.6 | 0.9 | . | .
